cytoskel mod – cytoskeleton assembly modification; inhibition, % at 2 µM; HUVEC TNFa F-actin phalloidin imaging, high content; 91,000 tested, 0.18% active;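 active = inhibition above the batch mean plus 3 SD and confirmed as a hit by visual image inspection, cut at about 30% in these data, passing the limit was not always enough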
Pyk2 oligo antag – Pyk2 (human) oligomerization antagonism. 99,000 tested, 0.83% active. AID 1347419. Q293 cells, Pyk2 FERM NanoBiT luminescence; hits give low values. z-score (the deposit names both 25 µM and 10 µM). Q14289;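 active = Z-score of -3 or lower, scaled per plate to the spread of control and sample wells; inactive = z-score above -3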;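 note: negative z-score means lost luminescence so less FERM oligomerization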
Target sequence (Q14289 whole entry, looked up): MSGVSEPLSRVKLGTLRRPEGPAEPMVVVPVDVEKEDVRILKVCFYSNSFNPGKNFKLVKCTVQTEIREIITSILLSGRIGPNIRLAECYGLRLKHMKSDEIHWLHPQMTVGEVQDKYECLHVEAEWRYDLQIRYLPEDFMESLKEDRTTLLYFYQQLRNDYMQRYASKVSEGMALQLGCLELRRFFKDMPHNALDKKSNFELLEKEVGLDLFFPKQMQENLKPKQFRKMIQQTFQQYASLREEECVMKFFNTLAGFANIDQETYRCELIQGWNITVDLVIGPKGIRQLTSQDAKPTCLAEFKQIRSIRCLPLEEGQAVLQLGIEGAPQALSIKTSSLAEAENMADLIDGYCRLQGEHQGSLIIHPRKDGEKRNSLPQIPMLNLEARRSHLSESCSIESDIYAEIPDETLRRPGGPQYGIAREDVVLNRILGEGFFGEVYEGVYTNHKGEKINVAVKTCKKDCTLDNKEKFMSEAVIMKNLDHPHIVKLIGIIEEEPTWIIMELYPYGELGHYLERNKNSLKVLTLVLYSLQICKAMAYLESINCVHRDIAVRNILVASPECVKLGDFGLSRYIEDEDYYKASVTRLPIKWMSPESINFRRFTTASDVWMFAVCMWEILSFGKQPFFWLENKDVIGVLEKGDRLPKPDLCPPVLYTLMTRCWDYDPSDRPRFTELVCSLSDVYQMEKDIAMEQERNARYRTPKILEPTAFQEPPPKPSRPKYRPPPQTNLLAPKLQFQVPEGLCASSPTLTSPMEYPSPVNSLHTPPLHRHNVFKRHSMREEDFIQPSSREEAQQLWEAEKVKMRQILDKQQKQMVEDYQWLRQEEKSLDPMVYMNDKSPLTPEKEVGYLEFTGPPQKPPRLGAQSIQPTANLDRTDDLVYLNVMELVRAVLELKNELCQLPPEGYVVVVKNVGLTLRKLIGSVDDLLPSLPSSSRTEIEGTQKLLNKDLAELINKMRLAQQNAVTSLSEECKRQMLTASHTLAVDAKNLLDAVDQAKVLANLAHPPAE
HUVEC prolif 384 – blocks proliferation of human endothelial cells; HUVEC proliferation, CellTiter-Glo luminescence, 72 h; hits give low values; viability, % at 10 µM (by protocol); 86,000 tested, 1.1% active; AID 648;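 active = viability at or below 30%; inactive = viability above 30%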;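 note: 100% = median luminescence of DMSO-only cell control wells on each plate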
Fibroblast inh – blocks proliferation of human lung fibroblasts; LL 47 human lung fibroblast viability, ATP luminescence; hits give low values; viability, % at 10 µM; 85,000 tested, 1.1% active; AID 719;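 active = viability at or below 50% in the single dose screen; inactive = viability above 50%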;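 note: compound exposure lasted 72 h before the ATP readout; 100% = median luminescence of untreated cell-only wells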
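material = human LL 47 lung fibroblast cells | dosing = compounds added from tenfold dosing solution, 0.1% DMSO final | timing = overnight cell rest, 72 h compound treatment at 37 °C | measured by = CellTiter-Glo luminescence measuring cellular ATP | evaluation = % viability versus median cells-only luminescence | control set = cell-only wells, no compound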
H69AR growth 86K – blocks growth of human H69AR lung tumor cells. H69AR lung tumor viability, ATP luminescence, 72 h; hits give low values. viability, % at 10 µM. 85,000 tested, 6% active;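 active = viability at or below 40%; inactive = viability above 40%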;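 note: multidrug resistant small cell line overexpressing MRP-1 efflux transporter; 100% = mean luminescence of untreated control wells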
Jurkat viability – reduces viability or proliferation of Jurkat cells. Jurkat E6.1 viability, ATP luminescence, 48 h. inhibition, % at 4 µM. 56,000 tested, 1.2% active;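 active = inhibition above the mean inhibition of all tested compounds plus 3 SD, cut at about 28% in these data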
* marks the source's active call; other numbers are inactive results; . = no result shown. In the library only some 6% were active in any assay of this set; here they are far more common.

SMILES | cytoskel mod | Pyk2 oligo antag | HUVEC prolif 384 | Fibroblast inh | H69AR growth 86K | Jurkat viability
CCOC(=O)C1=C(C)N=c2s/c(=C\c3ccncc3)c(=O)n2C1c1ccc2c(c1)OCO2 (centres undefined) | . | -1.98 | 50.1 | 70.6 | 3.0* | .
CC(=O)CC1OC(=O)C(Br)=C1NCc1ccccc1 (centres undefined) | 57.6 | 0.32 | . | . | . | 48.8*
C=CCn1c(=O)c2c3c(sc2n2c(Nc4ccccc4)nnc12)CCCC3 | -9.6 | -3.72* | 104.0 | 107.0 | 101.1 | .
CCN(CC)S(=O)(=O)c1ccc2[nH]cc(C(=O)NCCC3=CCCCC3)c(=O)c2c1 | 5.3 | -2.1 | 52.7 | 81.7 | 8.5* | .
CC1CN(C)C(C)CC1NCc1ccc2c(c1)OCO2 (centres undefined) | . | -0.97 | 95.0 | 96.2 | 106.5 | 3.5
CC(=O)C1=C(C)NC(SCC(=O)c2ccccc2)=C(C#N)C1c1ccco1 (centres undefined) | -12.8 | . | 72.2 | . | 62.9 | 1.2
O=C(C1CCC(CNS(=O)(=O)c2cccc3nsnc23)CC1)N1CC=C(c2ccccc2)CC1 (centres undefined) | 0.3 | . | 79.8 | 104.7 | 39.3* | .
COc1ccc(/C=N/OCC(=O)Nn2c(C)nc3ccccc3c2=O)cc1 | . | 0.55 | . | . | . | .
CC(C)Nc1cc(N2CCCC2)ccc1[N+](=O)[O-] | 1.7 | -3.04* | . | . | . | .
CCOC(=O)N1CCN(C(=O)CN(c2ccc3c(c2)OCO3)S(C)(=O)=O)CC1 | 4.8 | 2.51 | 100.2 | 100.1 | 86.3 | -0.9
C=CCn1c(=O)c2c3c(sc2n2c(Nc4ccc(OC)cc4)nnc12)CCCC3 | 12.3 | -2.19 | 77.8 | 95.4 | 90.3 | -3.0
CCCCSc1nc(NCc2ccco2)c2c3c(sc2n1)COC(C)(C)C3 | -37.3 | -0.73 | 93.5 | 98.4 | 43.7 | .
COc1ccc(-c2nc(CS(=O)(=O)CC(=O)NCCc3cc(OC)ccc3OC)c(C)o2)cc1 | . | 0.17 | 89.2 | . | 89.6 | -0.8
Cn1c(SCC(=O)N2CCN(S(=O)(=O)c3ccccc3)CC2)nc2ccccc21 | -5.2 | -0.51 | 87.7 | 99.2 | 86.6 | .
C=CCc1c(C)nc(N)[nH]c1=O | -5.3 | -0.08 | 92.5 | 99.3 | 90.2 | .
Cc1cc(N2CCC(C)CC2)nc(SCC(=O)c2ccccc2)n1 | -18.9 | -2.59 | 87.6 | 92.4 | 39.5* | .
CC(=O)N1CCCc2cc(S(=O)(=O)N3CCC(C)CC3)ccc21 | . | -0.35 | 96.3 | 106.0 | 95.0 | .
N#Cc1cc(C(=O)c2cc(Br)ccc2O)cn(C2CCCCC2)c1=O | 16.8 | -2.86 | 97.9 | 92.7 | 12.9* | .
COc1ccc(-c2nn(C)c(=O)c3ccccc23)cc1NC(=O)Cn1nc(C)c2ccccc2c1=O | -5.2 | -1.49 | 83.8 | 86.9 | 3.3* | 13.4
CCCN(CCC)S(=O)(=O)c1ccc(NC(=O)COc2ccccc2)cc1 | 16.9 | 0.2 | 90.0 | 97.7 | 71.1 | .
C=CCn1c(SCc2c(C)noc2C)nc2ccccc2c1=O | 12.6 | 0.05 | 45.5 | 42.5* | 20.0* | .
CCc1nnc(NC(=O)C2CCC2)s1 | -5.6 | 0.12 | 100.4 | 97.7 | 128.9 | 0.1
Cc1ccc(N(C(=O)CNC(=O)c2ccco2)C(C(=O)NCC2CCCO2)c2ccccc2)cc1 (centres undefined) | . | 0.04 | 85.1 | 99.7 | 95.3 | -6.3
COc1ccc(NC(=O)C23CCC(C)(C(=O)C2)C3(C)C)cc1 (centres undefined) | 1.9 | -0.15 | 95.6 | 100.7 | 98.1 | 4.1
Cn1c(=O)c2c(nc(Oc3ccc4c(c3)OCO4)n2Cc2ccc(Cl)cc2)n(C)c1=O | -6.1 | 0.78 | 11.9* | . | 12.4* | 3.6
SMILES | cytoskel mod | Pyk2 oligo antag | HUVEC prolif 384 | Fibroblast inh | H69AR growth 86K | Jurkat viability
COc1ccc2cc3cc(C(=O)NCCc4ccc(OC)c(OC)c4)oc3nc2c1 | -0.9 | -2.99 | 25.0* | 119.5 | 29.0* | 17.8
COc1ccccc1-c1c(C)nn2c(C)cc(C)nc12 | . | . | 95.7 | 97.9 | 103.2 | -7.8
CCOC(=O)c1c(NC(=O)CSc2n[nH]c(-c3ccco3)n2)sc(C)c1C | 7.7 | -0.02 | 88.8 | 95.9 | 79.8 | 7.2
O=C(NCCCN1CCOCC1)C(Sc1ccccc1)c1ccccc1 (centres undefined) | -1.7 | -0.03 | . | . | . | .
CCOC(=O)C(C(=O)Nc1ccc(C)cc1)C1CCCCC1 (centres undefined) | . | -1.48 | 79.7 | 88.6 | 22.6* | .
O=[N+]([O-])c1c(NCCCO)cc(Sc2nc3ccccc3s2)c2nonc12 | -19.4 | -0.41 | . | . | . | .
CC(C)CN1C(=S)SC(C)(C)C1n1oc(=O)n(-c2ccc(Cl)cc2)c1=O (centres undefined) | . | 0.97 | 80.8 | 91.3 | 96.1 | .
COc1cc(OC)c(OC)cc1/C=N/N(C)c1ccccc1 | -0.1 | -1.02 | 88.9 | 99.2 | 81.8 | .
CCOC(=O)c1cnc(-n2nc(C)cc2C)nc1NCc1ccc2c(c1)OCO2 | -1.6 | -1.52 | 23.9* | 92.2 | 55.9 | 1.6
Cn1c(SCC(=O)n2c3c(c4ccccc42)CCCC3)nnc1-c1ccccc1 | . | 0.16 | 96.5 | 99.0 | 94.6 | .
CCOc1cc(/C=N/O)cc(Br)c1OCC | -7.4 | -0.95 | 78.2 | 97.2 | 67.1 | .
CCn1c(SC(C)C(=O)OC)nnc1-c1c[nH]c2ccccc12 (centres undefined) | . | . | 101.6 | 96.3 | 90.7 | -7.9
C=CCn1c(SCC(=O)Nc2ccccc2C)nc2sc(C)c(C)c2c1=O | -12.8 | 0.29 | 82.8 | 92.7 | 30.8* | .
Cc1cc(NC(=O)c2cncc(Br)c2)n(-c2ccccn2)n1 | -1.7 | 1.07 | 84.6 | 98.6 | 37.0* | .
CC1CCC(C(C)C)C2=C1C(C#N)(C#N)C(C#N)(C#N)C(c1ccccc1)N2 (centres undefined) | 9.6 | 0.56 | 27.9* | 32.4* | 0.0* | .
CC(C)Cc1nc2oc3c(Cl)ncnc3c2c2c1CCC2 | 21.8 | -0.06 | 3.3* | 44.6* | 70.3 | .
COc1ccc(-n2nnnc2S(=O)(=O)CC(=O)N2CCCCC2)cc1 | 6.3 | . | 69.1 | 33.1* | 2.0* | 23.0
CC(=O)c1cccc(NC(=O)c2cc3nc(C)cc(C)n3n2)c1 | -5.5 | -0.14 | 100.9 | 105.9 | 75.2 | 13.1
COc1ccccc1-c1nn2c(-c3ccc(C(C)(C)C)cc3)nnc2s1 | . | . | 25.3* | 95.3 | 94.4 | .
O=C(Nc1ccc(N2CCCC2)cc1)C(Cl)c1ccccc1 (centres undefined) | -6.7 | -0.45 | 97.4 | 91.9 | 21.6* | .
Cc1nc(N2CCN(Cc3ccc4c(c3)OCO4)CC2)c2oc3ccccc3c2n1 | . | . | 77.1 | 69.3 | 23.0* | .
CCSc1nnc(NC(=O)C(C)(C(F)(F)F)C(F)(F)F)s1 | -10.6 | -1.41 | 83.8 | 100.2 | 87.8 | .
O=C(N/N=C/C(Br)=C/c1ccccc1)c1n[nH]c2c1CCC2 | 12.8 | -1.86 | 30.3 | 59.3 | 1.8* | .
CCN(CC)C(=O)c1csc(Nc2ccc(C)cc2)n1 | 52.9 | 0.21 | 99.5 | 95.8 | . | 1.9
Cc1c(C(=O)OC2CCCC2)[nH]c2c1C(=O)CC(c1ccco1)C2 (centres undefined) | . | . | 32.3 | 55.3 | 28.2* | 100.5*
COCCN(C(=O)Cc1cccs1)C(C(=O)NCc1ccc(OC)cc1)c1ccc(C)cc1 (centres undefined) | -44.8 | -0.37 | . | . | . | .

Compound activity (PubChem BioAssay)
